# Compound activity from PubChem BioAssay.
# DENV2 CPE: protects cells from dengue virus 2 cytopathic effect; 350,000 compounds, 1.7% hits; DENV2-infected cells, cytopathic effect rescue, plate reader; CPE inhibition, % at 9.99 µM; in the data active means CPE inhibition above about 20%, passing the limit was not always enough; inconclusive means no clear call, values can overlap the other calls; tested in BHK-21 cells
# S100A4 inh HTS: blocks human S100A4 binding to myosin IIA peptide; P26447; S100A4/TAMRA-MyoIIA peptide fluorescence polarization; inhibition, % at 10.7 µM; 360,000 compounds, 0.14% hits; AID 652163;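 active means mean inhibition of at least 70% across replicates, with every replicate also reaching that level; inconclusive means mean inhibition reaches 70% but some replicates fall short; inactive means mean inhibition below 70%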
# Target sequence (P26447 whole entry, looked up): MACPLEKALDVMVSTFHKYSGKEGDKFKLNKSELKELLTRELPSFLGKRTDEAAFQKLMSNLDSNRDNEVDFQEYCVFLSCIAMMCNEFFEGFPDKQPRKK
#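 Test system – S100A4 monomer (human) · Compound – single-point compound testing · Schedule – 5 min incubation before reading · Probe or stimulus – TAMRA-labelled myosin IIA heavy-chain peptide probe, 5 nM · Benchmarks – neutral control DMSO, positive control TFP · Medium – Calcium-containing HEPES buffer, pH 7.2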
# MLL AF4-AF9 inh: blocks AF4 peptide binding to human AF9; P42568; AID 651704; 350,000 compounds, 0.47% hits; inhibition, % at 10 µM; AlphaScreen, biotin-AF4 peptide binding to FLAG-AF9;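 active means every replicate reaching a set inhibition limit, whatever the replicate mean, cut at about 25% in these data; inconclusive means mean inhibition reaches that limit but some replicates miss it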
# Target sequence (P42568 whole entry, looked up): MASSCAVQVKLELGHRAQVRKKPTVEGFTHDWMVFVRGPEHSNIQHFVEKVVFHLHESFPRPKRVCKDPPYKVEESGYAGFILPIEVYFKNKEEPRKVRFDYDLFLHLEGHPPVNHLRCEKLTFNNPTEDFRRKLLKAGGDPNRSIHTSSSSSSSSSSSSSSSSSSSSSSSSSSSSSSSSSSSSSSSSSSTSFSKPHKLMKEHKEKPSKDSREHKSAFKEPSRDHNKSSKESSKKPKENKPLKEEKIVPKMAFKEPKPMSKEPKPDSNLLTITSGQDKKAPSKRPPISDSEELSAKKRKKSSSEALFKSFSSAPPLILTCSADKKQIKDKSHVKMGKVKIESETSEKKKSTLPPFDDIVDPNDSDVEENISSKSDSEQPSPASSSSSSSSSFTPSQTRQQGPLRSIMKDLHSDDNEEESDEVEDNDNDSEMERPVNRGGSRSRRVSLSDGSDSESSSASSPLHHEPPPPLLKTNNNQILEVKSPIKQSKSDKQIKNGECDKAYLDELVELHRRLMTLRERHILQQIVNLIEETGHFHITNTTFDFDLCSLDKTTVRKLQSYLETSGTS
# Cneo AK release: causes C. neoformans cell lysis. adenylate kinase release luminescence, 4 h; normalised: neutral wells 0, clomiphene wells 100. lysis activity, % at 15 µM. 360,000 compounds, 0.2% hits;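 active means mean lysis activity across replicates of at least 80%, whatever share of replicates individually reach that level; inactive means mean lysis activity below 80%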
#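 Test system: log-phase Cryptococcus neoformans yeast cells; Quantity: yeast cell density of 5 × 10^6 cells/mL; Buffer or medium: YPD; Doses: single compound concentration per well; Timing: 4 h at 37 °C static, read 1 h later; Measured by: AK luminescence; Read-out basis: lysis from increased AK signal; Control set: Clomiphene as positive control.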
# PfHsp90 set2: reduces growth (ATP signal) of yeast expressing P. falciparum Hsp90; S. cerevisiae expressing PfHsp90, BacTiter-Glo ATP, 48 h; yeast lacking PDR1 and PDR3 efflux regulators; inhibition, % at 9.4 µM; 310,000 compounds, 0.32% hits; AID 504621;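 active means every replicate shows inhibition above about 80%, whatever the replicate mean, limit read from the data; inconclusive means mean inhibition reaches the set limit but some replicate falls short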
# rRNA inh HTS: inhibits bacterial ribosomal RNA function over humanized ribosomes | GFP signal change (wild-type ribosome), % (test concentration not listed) | 350,000 compounds, 1.6% hits | AID 720706 | E. coli WT GFP vs humanized-ribosome RFP mutants, fluorescence, 24 h; active compounds read low; DMSO median 0, no signal -100;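 active means significant combined selectivity score with lowered wild-type GFP, culture density cut under 30%, mutant RFP and density less affected; inactive means any of these conditions unmet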
# Numbers stand for hits; i = inactive; ? = inconclusive; nt = no result given; + = active, no number. Hits are enriched below; roughly 3.2% of the tested compounds scored in any of these assays.
SMILES,DENV2 CPE,S100A4 inh HTS,MLL AF4-AF9 inh,Cneo AK release,PfHsp90 set2,rRNA inh HTS
C[C@H](CO)N1C[C@H](C)[C@@H](CN(C)Cc2cccnc2)Oc2cc(C#CCN(C)C)ccc2S1(=O)=O,?,i,i,i,nt,i
C(C#CCCCCCCCCC[n+]1ccccc1)#CCCCCCCCCC[n+]1ccccc1,nt,nt,nt,i,121.5,nt
C[C@@H]1CCCCO[C@H](CN(C)C(=O)CCCN(C)C)[C@@H](C)CN([C@@H](C)CO)C(=O)c2cc(NC(=O)CCC(F)(F)F)ccc2O1,i,i,i,i,nt,i
CC(C)NC(=O)Nc1cccc2c1O[C@@H](CN(C)C(=O)Nc1ccc3c(c1)OCO3)[C@@H](C)CN([C@H](C)CO)C2=O,i,i,i,i,nt,i
COc1ccc(S(=O)(=O)N2C[C@@H](O)COC[C@@H]3O[C@H](CC(=O)NCCCN(C)C)CC[C@H]32)cc1,i,i,i,i,nt,i
CCOC(=O)Cc1csc(NC(=O)Cc2ccc(Cl)cc2)n1,i,i,i,nt,i,-22.0
CN(Cc1nc2ccccc2c(=O)[nH]1)C(=O)c1cccc(S(=O)(=O)N2CCCCCC2)c1,i,i,i,i,i,nt
C[C@H](CO)N1C[C@H](C)[C@H](CN(C)S(=O)(=O)c2ccc(F)cc2)OCCCC[C@H](C)Oc2ccc(NC(=O)c3ccncc3)cc2C1=O,i,i,i,i,nt,i
N#C[C@@H]1[C@H](c2ccccc2-c2ccccc2)[C@@H](CO)N1C(=O)NC1CCCCC1,45,i,i,nt,nt,i
Cc1cc(C)cc(N(CC(=O)NC2CCCCCC2)S(=O)(=O)c2c(C)[nH]c(=O)[nH]c2=O)c1,i,i,i,nt,i,i
C[C@@H]1CN([C@H](C)CO)C(=O)c2cc(NC(=O)Nc3cccc4ccccc34)ccc2O[C@@H]1CN(C)C(=O)Nc1ccc2c(c1)OCO2,33,i,i,i,nt,i
COc1ccc(NC(=O)Nc2ccc3c(c2)CC(=O)N([C@@H](C)CO)C[C@H](C)[C@H](CN(C)S(=O)(=O)c2cn(C)cn2)O3)cc1,i,i,i,i,nt,i
OCC1OC(n2cnc3c(SCc4ccccc4)ncnc32)C(O)C1O (configuration not stated),75.2,i,i,nt,i,nt
COc1ccc2c3c([nH]c2c1)[C@H](CO)N(C(=O)c1cccc(F)c1)CC31CN(S(=O)(=O)c2cccs2)C1,?,nt,i,nt,nt,i
C[C@@H]1CN([C@@H](C)CO)C(=O)c2cc(C#CCN(C)C)cnc2O[C@H]1CN(C)C(=O)CCN1CCCCC1,i,i,i,i,nt,i
COc1cccc(/C=N/NC(=O)c2[nH]nc3c2CCc2ccccc2-3)c1,i,i,i,i,nt,-37.1
COc1ccc(S(=O)(=O)N[C@H]2C=C[C@@H](CC(=O)NCCc3ccccc3)O[C@@H]2CO)cc1,24.1,i,i,i,nt,i
O=C(NNC(=O)c1ccc2ccccc2c1)c1cccc(F)c1,i,i,i,i,i,i
C[C@@H]1CCCCO[C@H](CN(C)CC2CCCCC2)[C@@H](C)CN([C@H](C)CO)C(=O)c2cc(NC(=O)CCC(F)(F)F)ccc2O1,52,nt,nt,i,nt,i
C[C@@H]1CN([C@@H](C)CO)C(=O)c2cc(NS(=O)(=O)c3ccc(F)cc3)ccc2O[C@@H](C)CCCCO[C@@H]1CN(C)S(=O)(=O)c1ccc(Cl)cc1,i,i,i,i,nt,i
C[C@@H]1CCCCO[C@@H](CN(C)S(C)(=O)=O)[C@H](C)CN([C@@H](C)CO)C(=O)c2cc(NS(=O)(=O)c3ccc(Cl)cc3)ccc2O1,83.8,i,i,i,nt,i
CNC[C@@H]1OCCCC[C@@H](C)Oc2ccc(NC(=O)Cc3ccccc3)cc2C(=O)N([C@@H](C)CO)C[C@H]1C,i,i,i,i,nt,i
COc1ccc(S(=O)(=O)N[C@@H]2CC[C@@H](CCNC(=O)CN3CCOCC3)O[C@@H]2CO)cc1,i,i,i,i,nt,i
Cc1noc(C)c1S(=O)(=O)N(C)C[C@H]1Oc2ccc(NC(=O)NC(C)C)cc2CC(=O)N([C@@H](C)CO)C[C@H]1C,i,i,i,i,nt,i
COc1ccccc1-c1ccc([C@@H]2[C@@H](C#N)N(C(=O)c3cccnc3)[C@@H]2CO)cc1,i,i,i,i,nt,i
SMILES,DENV2 CPE,S100A4 inh HTS,MLL AF4-AF9 inh,Cneo AK release,PfHsp90 set2,rRNA inh HTS
C[C@H]1CN([C@@H](C)CO)C(=O)c2cc(NC(=O)Cc3ccccc3)ccc2O[C@H]1CN(C)CC1CC1,i,i,i,i,nt,i
O=c1c(Cc2c(F)cccc2Cl)c(O)ccn1C1CC1,i,i,i,nt,i,-31.0
O=C(NNC(=O)C12CC3CC(CC(C3)C1)C2)c1cccc([N+](=O)[O-])c1,20.3,i,i,i,i,i
C[C@@H]1CN([C@@H](C)CO)C(=O)Cc2cc(NS(=O)(=O)c3ccc(Cl)cc3)ccc2O[C@@H]1CN(C)CC1CCCCC1,i,i,i,i,nt,i
O=S(=O)(c1cccs1)N1CCN(c2ccnc3cc(Cl)ccc23)CC1,64.0,i,i,i,i,i
Cc1ccccc1S(=O)(=O)NCC[C@H]1CC[C@H](NC(=O)C2CCC2)[C@H](CO)O1,i,102,i,i,nt,i
COc1ccc(-c2ccc3n(c2=O)C[C@@H]2[C@@H](CO)[C@H](C(=O)NCCN4CCCCC4)N(C)[C@H]32)cc1,i,i,i,nt,nt,i
Cc1cc(C(=O)N/N=C/c2cc(Br)cc(Br)c2OC(=O)c2cccc(F)c2)n[nH]1,i,i,i,nt,i,-31
Cc1cc(F)ccc1C(O)c1ncc(-c2ccccc2C(F)(F)F)[nH]1 (configuration not stated),60.0,i,i,i,nt,i
O/N=C/c1ccnc(SCc2ccccc2)n1,i,i,nt,nt,i,-16
O=C(CCCN1C(=O)/C(=C\c2cccs2)SC1=S)NNC(=O)c1ccncc1,i,i,i,nt,i,i
CSc1ccccc1NC(=O)Nc1ccc(F)c(Cl)c1,nt,nt,nt,nt,i,nt
O=C(C[C@@H]1CC[C@H]2[C@@H](COC[C@@H](O)CN2S(=O)(=O)c2ccc(Cl)cc2)O1)NCCN1CCCC1,23,i,i,i,nt,i
Cc1ccc(S(=O)(=O)N(C)c2cc(S(=O)(=O)Nc3ccncc3)c(C)cc2C)cc1,nt,nt,nt,nt,i,nt
C/C=C/c1ccc([C@@H]2[C@@H](CO)N3C(=O)CN(C(=O)c4cnccn4)C[C@@H]23)cc1,59,i,i,nt,nt,i
C[C@@H](NC(=O)c1ncn(C)c1C(=O)N[C@H](C)c1ccccc1)c1ccccc1,89.8,i,i,i,i,i
